Reference: ChEMBL document CHEMBL4330146, “Identification of α-Glucosidase Inhibitors in Machilus litseifolia by Combined Use of High-Resolution α-Glucosidase Inhibition Profiling and HPLC-PDA-HRMS-SPE-NMR” (J Nat Prod, 2019)

Experiment: Inhibition of yeast alpha-glucosidase pre-incubated for 10 mins followed by pNPG substrate addition and measured every 30 secs for 35 mins
Design: species or system Saccharomyces cerevisiae
Outline: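 S. cerevisiae α-glucosidase (enzyme solution 2.0 U/mL) in 100 mM phosphate buffer, pH 7.5, with NaN3. Serial DMSO dilutions, nine concentrations, in triplicate. Preincubated 10 min at 28 °C, then p-NPG added (substrate solution 10 mM). A405 read every 30 s for 35 min. Inhibition taken from rate slope versus enzyme–substrate blanks; IC50 from three-parameter curve fit.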

Compound | IC50
C[C@H]1O[C@H](O[C@H]2[C@H](O)[C@@H](O)[C@@H](O[C@H]3[C@H](O)[C@@H](O)C(O)O[C@@H]3CO)O[C@@H]2CO)[C@H](O)[C@@H](O)[C@@H]1N[C@H]1C=C(CO)[C@@H](O)[C@H](O)[C@H]1O (some centres undefined) [ACARBOSE] | 266 µM
COc1ccc(-c2oc3cc(O)cc(O)c3c(=O)c2O[C@@H]2O[C@@H](C)[C@H](OC(=O)/C=C/c3ccc(O)cc3)[C@@H](O)[C@H]2OC(=O)/C=C\c2ccc(O)cc2)cc1 | 10.1 µM
COc1ccc(-c2oc3cc(O)cc(O)c3c(=O)c2O[C@@H]2O[C@@H](C)[C@H](OC(=O)/C=C\c3ccc(O)cc3)[C@@H](O)[C@H]2OC(=O)/C=C\c2ccc(O)cc2)cc1 | 5.9 µM
COc1ccc(-c2oc3cc(O)cc(O)c3c(=O)c2O[C@@H]2O[C@@H](C)[C@H](OC(=O)/C=C/c3ccc(O)cc3)[C@@H](O)[C@H]2OC(=O)/C=C/c2ccc(O)cc2)cc1 | 26.9 µM
COc1ccc(-c2oc3cc(O)cc(O)c3c(=O)c2O[C@@H]2O[C@@H](C)[C@H](OC(=O)/C=C\c3ccc(O)cc3)[C@@H](O)[C@H]2OC(=O)/C=C/c2ccc(O)cc2)cc1O | 28.2 µM

More lines, now with the values ahead:

IC50 | Compound
35.3 µM | C[C@@H]1O[C@@H](Oc2c(-c3ccc(O)cc3)oc3cc(O)cc(O)c3c2=O)[C@H](OC(=O)/C=C\c2ccc(O)cc2)[C@H](O)[C@H]1OC(=O)/C=C/c1ccc(O)cc1
16.1 µM | C[C@@H]1O[C@@H](Oc2c(-c3ccc(O)cc3)oc3cc(O)cc(O)c3c2=O)[C@H](OC(=O)/C=C/c2ccc(O)cc2)[C@H](O)[C@H]1OC(=O)/C=C\c1ccc(O)cc1
12.9 µM | C[C@@H]1O[C@@H](Oc2c(-c3ccc(O)cc3)oc3cc(O)cc(O)c3c2=O)[C@H](OC(=O)/C=C/c2ccc(O)cc2)[C@H](O)[C@H]1OC(=O)/C=C/c1ccc(O)cc1
6.8 µM | COc1ccc(-c2oc3cc(O)cc(O)c3c(=O)c2O[C@@H]2O[C@@H](C)[C@H](OC(=O)/C=C\c3ccc(O)cc3)[C@@H](O)[C@H]2OC(=O)/C=C/c2ccc(O)cc2)cc1
